# Experimental data published in PubChem BioAssay AID623875 (Vanderbilt Specialized Chemistry Center, 2012).
# Several values for one entry are separate records, joined by “and”; a condition that tells them apart may be missing. Identical values can stand only once.
# Biological target: Metabotropic glutamate receptor 4 (Rattus norvegicus) (UniProt P31423)
# Assay: rat mGlu4 positive allosteric modulators, SAR follow-up, thallium flux, HEK/GIRK cells (AID 623875)
# Settings: HEK/GIRK rat mGlu4, thallium flux fluorescence, PAM
# In short: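 Assay system: HEK/GIRK/M4 cells stably expressing rat mGlu4 receptor; reagent: glutamate agonist added in thallium-containing buffer; dosing: 10-point concentration-response series, threefold dilution steps; schedule: 1 h dye load, ~2.5 min compound pre-agonist; detection: thallium flux through GIRK channels, FluoZin-2 AM fluorescence; read-out basis: baseline-normalized fluorescence slope 5–15 s post-addition, four-parameter logistic EC50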
# Sequence of Metabotropic glutamate receptor 4 (Rattus norvegicus) (P31423 whole entry, looked up): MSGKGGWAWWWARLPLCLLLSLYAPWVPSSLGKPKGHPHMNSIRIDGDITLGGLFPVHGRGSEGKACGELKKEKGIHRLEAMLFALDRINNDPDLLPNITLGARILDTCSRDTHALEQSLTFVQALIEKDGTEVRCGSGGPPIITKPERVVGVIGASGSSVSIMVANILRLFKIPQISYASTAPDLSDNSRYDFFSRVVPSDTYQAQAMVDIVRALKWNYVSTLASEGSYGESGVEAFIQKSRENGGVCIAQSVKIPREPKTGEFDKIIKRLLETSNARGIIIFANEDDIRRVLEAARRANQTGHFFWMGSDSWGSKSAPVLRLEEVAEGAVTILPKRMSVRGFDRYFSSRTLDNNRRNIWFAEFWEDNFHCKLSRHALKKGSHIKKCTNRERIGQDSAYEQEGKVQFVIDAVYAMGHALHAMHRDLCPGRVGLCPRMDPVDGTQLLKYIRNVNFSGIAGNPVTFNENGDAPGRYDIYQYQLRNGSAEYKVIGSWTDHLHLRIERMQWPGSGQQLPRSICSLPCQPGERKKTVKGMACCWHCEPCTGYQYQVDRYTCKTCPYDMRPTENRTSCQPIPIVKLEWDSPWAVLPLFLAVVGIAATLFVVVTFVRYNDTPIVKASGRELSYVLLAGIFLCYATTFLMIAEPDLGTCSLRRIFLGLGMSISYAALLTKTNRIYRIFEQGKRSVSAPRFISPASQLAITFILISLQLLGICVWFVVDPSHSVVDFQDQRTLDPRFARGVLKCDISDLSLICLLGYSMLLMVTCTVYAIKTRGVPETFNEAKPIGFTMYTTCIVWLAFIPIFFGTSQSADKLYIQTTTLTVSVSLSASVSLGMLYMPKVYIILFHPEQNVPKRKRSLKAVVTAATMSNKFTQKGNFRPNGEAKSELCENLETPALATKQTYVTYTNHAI
row,EC50,SMILES
1,70 nM and 80 nM,Clc1cccc(Nc2noc3cccnc23)c1
2,6330 nM,COc1cc2nc(-c3ccccn3)[nH]c2cc1Cl
3,2580 nM,Clc1cccc(Nc2ncnc3cccnc23)c1
4,330 nM,O=C(Nc1cccc(Cl)c1)c1ccccn1
5,10300 nM,CC(C)N(C(=O)c1ccccn1)c1cccc(Cl)c1
6,1020 nM,Clc1ccc2nc(-c3ccccn3)[nH]c2c1

# More lines, now with the values behind:
row,SMILES,EC50
1,Fc1cccc(Nc2noc3cccnc23)c1,530 nM
2,O=C(Nc1ccc2cn[nH]c2c1)c1ccccn1,980 nM
3,O=C(Nc1ccc2c(c1)C(=O)NC2=O)c1ccccn1,2120 nM
4,COc1cc(Nc2noc3cccnc23)ccc1Cl,1190 nM
5,FC(F)Oc1cccc(Nc2noc3cccnc23)c1,110 nM and 130 nM
